In ChEMBL document CHEMBL1154290, “Synthesis and in vitro autoradiographic evaluation of a novel high-affinity radioiodinated ligand for imaging brain cannabinoid subtype-1 receptors” (Bioorg Med Chem Lett, 2009) one finds Ki and inhibition data, which are given here for two molecules.

Molecules are shown by their SMILES.

In test [1] the target is Alpha-2C adrenergic receptor (Homo sapiens, UniProt P18825). As to the kind of experiment: Displacement of [125I]Iodoclonidine from alpha-2C adrenergic receptor at 10 uM by scintillation counting.
For test [2], the target named is Cannabinoid receptor 1 (Homo sapiens, UniProt P21554).
Test [3] has as its target 5-hydroxytryptamine receptor 1A (Homo sapiens, UniProt P08908). Put plainly: Displacement of [3H]8OH-DPAT from 5HT1A receptor at 10 uM by scintillation counting. (Displacement assays read how much labelled ligand stays bound in the presence of the test substance.)
The target in test [4] is Kappa-type opioid receptor (Homo sapiens, UniProt P41145). Put plainly: Displacement of [3H]U69593 from kappa opioid receptor at 10 uM by scintillation counting.
The target of test [5] is Mu-type opioid receptor (Homo sapiens, UniProt P35372). Put plainly: Displacement of [3H]DAMGO from mu opioid at 10 uM by scintillation counting.
Test [6] concerns the target Translocator protein (Homo sapiens, UniProt P30536). Put plainly: Displacement of [3H]PK11195 from TSPO at 10 uM by scintillation counting.
Test [7] deals with Cannabinoid receptor 2 (Homo sapiens, UniProt P34972). As to the kind of experiment: Displacement of [3H]CP-55940 from CB2 receptor by scintillation counting. The gist of the method:
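CB2 affinity given as Ki from radioligand displacement, reported as mean ± SD of three determinations.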

Test [8] deals with Beta-2 adrenergic receptor (Homo sapiens) (UniProt P07550). Put plainly: Displacement of [125I]Iodopindolol from beta2 adrenergic receptor at 10 uM by scintillation counting. Particulars: tested as the 125I-labelled form.
Test [9] deals with Vasopressin V1a receptor (Homo sapiens) (UniProt P37288). As to the kind of experiment: Displacement of [3H]vasopressin from vasopressin1A receptor at 10 uM by scintillation counting. The following applies: tested as the 125I-labelled form. The gist of the method: (§1)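 Receptor-panel selectivity screen: test ligand at a single 10 μM concentration. Each site is assayed by inhibition of binding of its radioligand, read out as percent inhibition (n = 4).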

The target in test [10] is Sigma non-opioid intracellular receptor 1 (Homo sapiens) (UniProt Q99720). As to the kind of experiment: Displacement of [3H]Pentazocine from sigma1 opioid receptor at 10 uM by scintillation counting. Particulars: tested as the 125I-labelled form. The gist of the method:
as §1

In test [11] the target is D(2) dopamine receptor (Homo sapiens) (UniProt P14416). As to the kind of experiment: Displacement of [3H]N-methylspiperone from dopamine D 2( receptor) at 10 uM by scintillation counting. Particulars: tested as the 125I-labelled form. The gist of the method: as §1
For test [12], the target named is 5-hydroxytryptamine receptor 2C (Homo sapiens) (UniProt P28335). Put plainly: Inhibition of radioligand binding to 5HT1C (receptor) at 10 uM. The following applies: tested as the 125I-labelled form. The gist of the method:
as §1

Test [13] deals with 5-hydroxytryptamine receptor 7 (Homo sapiens) (UniProt P34969). Put plainly: Displacement of [3H]LSD from 5HT7 (receptor) at 10 uM by scintillation counting. Particulars: tested as the 125I-labelled form. The gist of the method:
as §1

The target in test [14] is Histamine H3 receptor (Homo sapiens) (UniProt Q9Y5N1). As to the kind of experiment: Displacement of [3H]alpha-methylhistamine from histamine H3 (receptor) at 10 uM by scintillation counting. The following applies: tested as the 125I-labelled form. The gist of the method:
as §1

For test [15], the target named is Beta-1 adrenergic receptor (Homo sapiens) (UniProt P08588). Put plainly: Displacement of [125I]Iodopindolol from beta-1 adrenergic receptor at 10 uM by scintillation counting. Particulars: tested as the 125I-labelled form.
Test [16] has as its target 5-hydroxytryptamine receptor 2A (Homo sapiens) (UniProt P28223). As to the kind of experiment: Displacement of [3H]Ketanserin from 5HT2A (receptor) at 10 uM by scintillation counting. The following applies: tested as the 125I-labelled form. The gist of the method: as §1
Test [17] deals with Vasopressin V2 receptor (Homo sapiens) (UniProt P30518). Put plainly: Displacement of [3H]vasopressin from vasopressin2 receptor at 10 uM by scintillation counting. The following applies: tested as the 125I-labelled form. The gist of the method:
as §1

Test [18] addresses Histamine H1 receptor (Homo sapiens) (UniProt P35367). Put plainly: Displacement of [3H]Pyrilamine from histamine H1 (receptor) at 10 uM by scintillation counting. The following applies: tested as the 125I-labelled form. The gist of the method:
as §1

The target in test [19] is Muscarinic acetylcholine receptor M3 (Homo sapiens) (UniProt P20309). Put plainly: Displacement of [3H]QNB from Muscarinic acetylcholine receptor M3 at 10 uM by scintillation counting. The following applies: tested as the 125I-labelled form. The gist of the method:
as §1

Test [20] deals with 5-hydroxytryptamine receptor 3A (Homo sapiens) (UniProt P46098). As to the kind of experiment: Displacement of [3H]LY278584 from 5HT3 (receptor) at 10 uM by scintillation counting. The following applies: tested as the 125I-labelled form. The gist of the method: as §1
5-hydroxytryptamine receptor 3A (Homo sapiens), sequence (P46098 whole entry): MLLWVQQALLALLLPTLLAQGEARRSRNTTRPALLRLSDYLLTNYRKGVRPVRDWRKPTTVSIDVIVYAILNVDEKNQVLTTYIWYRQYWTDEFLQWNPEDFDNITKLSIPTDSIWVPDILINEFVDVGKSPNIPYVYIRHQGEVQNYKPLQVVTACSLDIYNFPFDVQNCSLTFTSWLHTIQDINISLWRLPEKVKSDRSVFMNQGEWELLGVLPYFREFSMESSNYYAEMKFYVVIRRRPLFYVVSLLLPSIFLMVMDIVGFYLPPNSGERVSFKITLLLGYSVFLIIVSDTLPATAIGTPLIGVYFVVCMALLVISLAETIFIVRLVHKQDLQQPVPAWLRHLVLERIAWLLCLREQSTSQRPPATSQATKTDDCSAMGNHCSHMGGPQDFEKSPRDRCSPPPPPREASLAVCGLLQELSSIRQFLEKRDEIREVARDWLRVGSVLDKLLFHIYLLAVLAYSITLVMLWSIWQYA
Test [21] has as its target Histamine H4 receptor (Homo sapiens) (UniProt Q9H3N8). Put plainly: Displacement of [3H]Histamine from histamine H4 (receptor) at 10 uM by scintillation counting. Particulars: tested as the 125I-labelled form. The gist of the method: as §1
Test [22] addresses 5-hydroxytryptamine receptor 1D (Homo sapiens) (UniProt P28221). As to the kind of experiment: Displacement [3H]GR127543 from 5HT1D (receptor) at 10 uM by scintillation counting. The following applies: tested as the 125I-labelled form. The gist of the method: as §1
Test [23] addresses Alpha-2B adrenergic receptor (Homo sapiens) (UniProt P18089). As to the kind of experiment: Displacement of [3H]Clonidine from alpha-2B adrenergic receptor at 10 uM by scintillation counting. Particulars: tested as the 125I-labelled form. The gist of the method:
as §1

Test [24] deals with Muscarinic acetylcholine receptor M1 (Homo sapiens) (UniProt P11229). As to the kind of experiment: Displacement of [3H]QNB from Muscarinic acetylcholine receptor M1 at 10 uM by scintillation counting. The following applies: tested as the 125I-labelled form. The gist of the method: as §1
Muscarinic acetylcholine receptor M1 (Homo sapiens), sequence (P11229 whole entry): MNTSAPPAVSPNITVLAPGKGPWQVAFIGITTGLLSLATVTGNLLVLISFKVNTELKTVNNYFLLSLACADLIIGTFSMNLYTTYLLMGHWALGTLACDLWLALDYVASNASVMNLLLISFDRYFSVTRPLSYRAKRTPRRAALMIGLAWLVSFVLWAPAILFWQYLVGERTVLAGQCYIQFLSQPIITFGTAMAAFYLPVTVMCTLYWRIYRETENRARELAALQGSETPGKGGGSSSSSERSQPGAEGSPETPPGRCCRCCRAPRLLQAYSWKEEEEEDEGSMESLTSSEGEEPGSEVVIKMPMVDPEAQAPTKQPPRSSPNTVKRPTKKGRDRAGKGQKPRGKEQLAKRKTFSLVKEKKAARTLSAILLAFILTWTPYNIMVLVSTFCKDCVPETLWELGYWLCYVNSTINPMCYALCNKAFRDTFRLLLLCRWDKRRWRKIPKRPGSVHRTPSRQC
The target in test [25] is 5-hydroxytryptamine receptor 1B (Homo sapiens) (UniProt P28222). As to the kind of experiment: Displacement [3H]GR127543 from 5HT1B (receptor) at 10 uM by scintillation counting. Particulars: tested as the 125I-labelled form. The gist of the method:
as §1

Test [26] addresses Alpha-2A adrenergic receptor (Homo sapiens) (UniProt P08913). As to the kind of experiment: Displacement of [3H]Clonidine from alpha-2A adrenergic receptor at 10 uM by scintillation counting. Particulars: tested as the 125I-labelled form. The gist of the method:
as §1

The target in test [27] is D(4) dopamine receptor (Homo sapiens) (UniProt P21917). As to the kind of experiment: Displacement of [3H]N-methylspiperone from dopamine D 4 ( receptor) at 10 uM by scintillation counting. Particulars: tested as the 125I-labelled form. The gist of the method: as §1
D(4) dopamine receptor (Homo sapiens), sequence (P21917 whole entry): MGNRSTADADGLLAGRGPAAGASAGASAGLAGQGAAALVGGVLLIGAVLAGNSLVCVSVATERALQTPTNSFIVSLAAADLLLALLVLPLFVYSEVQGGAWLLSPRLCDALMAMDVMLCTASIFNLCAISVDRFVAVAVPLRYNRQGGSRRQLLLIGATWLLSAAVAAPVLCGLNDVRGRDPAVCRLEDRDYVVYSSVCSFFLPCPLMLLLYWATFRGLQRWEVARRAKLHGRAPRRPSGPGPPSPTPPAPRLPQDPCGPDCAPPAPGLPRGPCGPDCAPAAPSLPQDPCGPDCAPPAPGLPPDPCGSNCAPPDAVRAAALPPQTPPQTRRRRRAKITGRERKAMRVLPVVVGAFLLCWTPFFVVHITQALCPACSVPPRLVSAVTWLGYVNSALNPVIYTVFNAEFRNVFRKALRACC
The target of test [28] is 5-hydroxytryptamine receptor 5A (Homo sapiens) (UniProt P47898). As to the kind of experiment: Displacement of [3H]LSD from 5HT5A (receptor) at 10 uM by scintillation counting. The following applies: tested as the 125I-labelled form. The gist of the method:
as §1

Test [29] has as its target Histamine H2 receptor (Homo sapiens) (UniProt P25021). As to the kind of experiment: Displacement of [3H]Pyrilamine from histamine H2 (receptor) at 10 uM by scintillation counting. The following applies: tested as the 125I-labelled form. The gist of the method:
as §1

Test [30] deals with Alpha-1B adrenergic receptor (Homo sapiens) (UniProt P35368). Put plainly: Displacement of [3H]Prazosin from alpha-1B adrenergic receptor at 10 uM by scintillation counting. Particulars: tested as the 125I-labelled form. The gist of the method:
as §1

The target in test [31] is 5-hydroxytryptamine receptor 2C (Homo sapiens) (UniProt P28335). As to the kind of experiment: Displacement of [3H]Mesulergine from 5HT2C (receptor) at 10 uM by scintillation counting. The following applies: tested as the 125I-labelled form. The gist of the method:
as §1

Test [32] has as its target D(3) dopamine receptor (Homo sapiens) (UniProt P35462). As to the kind of experiment: Displacement of [3H]N-methylspiperone from dopamine D 3 ( receptor) at 10 uM by scintillation counting. Particulars: tested as the 125I-labelled form. The gist of the method:
as §1

For test [33], the target named is Muscarinic acetylcholine receptor M5 (Homo sapiens) (UniProt P08912). Put plainly: Displacement of [3H]QNB from Muscarinic acetylcholine receptor M5 at 10 uM by scintillation counting. Particulars: tested as the 125I-labelled form. The gist of the method:
as §1

In test [34] the target is Delta-type opioid receptor (Homo sapiens) (UniProt P41143). Put plainly: Displacement of [3H]DADLE from delta opioid receptor at 10 uM by scintillation counting. Particulars: tested as the 125I-labelled form. The gist of the method: as §1
Delta-type opioid receptor (Homo sapiens), sequence (P41143 whole entry): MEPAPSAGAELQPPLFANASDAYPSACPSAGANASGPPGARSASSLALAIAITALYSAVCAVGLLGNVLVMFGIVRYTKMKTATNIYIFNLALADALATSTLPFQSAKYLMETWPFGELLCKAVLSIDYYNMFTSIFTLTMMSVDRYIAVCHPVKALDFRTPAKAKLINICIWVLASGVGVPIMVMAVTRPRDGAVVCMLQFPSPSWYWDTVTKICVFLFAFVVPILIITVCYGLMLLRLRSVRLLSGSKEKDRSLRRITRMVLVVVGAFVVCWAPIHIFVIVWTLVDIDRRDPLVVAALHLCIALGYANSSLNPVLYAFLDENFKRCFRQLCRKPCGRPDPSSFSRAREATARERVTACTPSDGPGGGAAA
For test [35], the target named is Muscarinic acetylcholine receptor M2 (Homo sapiens) (UniProt P08172). Put plainly: Displacement of [3H]QNB from Muscarinic acetylcholine receptor M2 at 10 uM by scintillation counting. The following applies: tested as the 125I-labelled form. The gist of the method: as §1
For test [36], the target named is 5-hydroxytryptamine receptor 1E (Homo sapiens) (UniProt P28566). As to the kind of experiment: Displacement of [3H]5-HT from 5HT1E (receptor) at 10 uM by scintillation counting. The following applies: tested as the 125I-labelled form. The gist of the method: as §1
5-hydroxytryptamine receptor 1E (Homo sapiens), sequence (P28566 whole entry): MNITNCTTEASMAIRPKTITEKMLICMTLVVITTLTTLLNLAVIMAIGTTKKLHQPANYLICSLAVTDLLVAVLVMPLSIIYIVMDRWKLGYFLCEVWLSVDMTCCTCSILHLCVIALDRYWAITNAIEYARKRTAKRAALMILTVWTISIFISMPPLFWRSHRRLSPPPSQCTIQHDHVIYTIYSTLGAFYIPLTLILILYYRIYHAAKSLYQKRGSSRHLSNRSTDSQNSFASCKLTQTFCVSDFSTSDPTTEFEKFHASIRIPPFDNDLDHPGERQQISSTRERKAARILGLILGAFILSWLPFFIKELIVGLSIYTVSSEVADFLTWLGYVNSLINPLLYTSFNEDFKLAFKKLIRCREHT
Test [37] concerns the target 5-hydroxytryptamine receptor 2B (Homo sapiens) (UniProt P41595). As to the kind of experiment: Displacement of [3H]LSD from 5HT2B (receptor) at 10 uM by scintillation counting. The following applies: tested as the 125I-labelled form. The gist of the method:
as §1

Test [38] concerns the target Vasopressin V1b receptor (Homo sapiens) (UniProt P47901). As to the kind of experiment: Displacement of [3H]vasopressin from vasopressin1B receptor at 10 uM by scintillation counting. The following applies: tested as the 125I-labelled form. The gist of the method:
as §1

Test [39] in a line: Displacement of [3H]DTG from […] opioid receptor at 10 uM by scintillation counting. Particulars: tested as the 125I-labelled form. The gist of the method: as §1
The target in test [40] is 5-hydroxytryptamine receptor 6 (Homo sapiens) (UniProt P50406). Put plainly: Displacement of [3H]LSD from 5HT6 (receptor) at 10 uM by scintillation counting. Particulars: tested as the 125I-labelled form. The gist of the method: as §1
5-hydroxytryptamine receptor 6 (Homo sapiens), sequence (P50406 whole entry): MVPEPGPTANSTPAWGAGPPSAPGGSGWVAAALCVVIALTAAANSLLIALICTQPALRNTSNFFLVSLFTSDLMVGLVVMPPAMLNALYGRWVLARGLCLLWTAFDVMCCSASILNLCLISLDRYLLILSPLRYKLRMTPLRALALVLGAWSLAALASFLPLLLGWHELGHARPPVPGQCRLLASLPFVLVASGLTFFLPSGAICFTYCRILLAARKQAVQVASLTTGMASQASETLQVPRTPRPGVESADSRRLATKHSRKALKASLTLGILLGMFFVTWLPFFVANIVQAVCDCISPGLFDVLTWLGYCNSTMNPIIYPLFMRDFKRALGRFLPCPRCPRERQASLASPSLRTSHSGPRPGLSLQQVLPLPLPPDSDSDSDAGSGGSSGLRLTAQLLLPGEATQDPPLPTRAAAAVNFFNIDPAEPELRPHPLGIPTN
Test [41] addresses Beta-3 adrenergic receptor (Homo sapiens) (UniProt P13945). As to the kind of experiment: Displacement of [125I]Iodopindolol from beta3 adrenergic receptor at 10 uM by scintillation counting. Particulars: tested as the 125I-labelled form.
The target of test [42] is Sodium-dependent noradrenaline transporter (Homo sapiens) (UniProt P23975). Put plainly: Displacement of [3H]Nisoxetine from NET at 10 uM by scintillation counting. Particulars: tested as the 125I-labelled form. The gist of the method: as §1
Test [43] concerns the target D(1A) dopamine receptor (Homo sapiens) (UniProt P21728). Put plainly: Displacement of [3H]SCH233930 from dopamine D 1 ( receptor) at 10 uM by scintillation counting. Particulars: tested as the 125I-labelled form. The gist of the method:
as §1

Test [44] deals with Muscarinic acetylcholine receptor M4 (Homo sapiens) (UniProt P08173). As to the kind of experiment: Displacement of [3H]QNB from Muscarinic acetylcholine receptor M4 at 10 uM by scintillation counting. The following applies: tested as the 125I-labelled form. The gist of the method:
as §1

In test [45] the target is Sodium-dependent serotonin transporter (Homo sapiens) (UniProt P31645). Put plainly: Displacement of [3H]Citalopram from SERT at 10 uM by scintillation counting. Particulars: tested as the 125I-labelled form. The gist of the method: as §1
For test [46], the target named is Alpha-1A adrenergic receptor (Homo sapiens) (UniProt P35348). As to the kind of experiment: Displacement of [3H]Prazosin from alpha-1A adrenergic receptor at 10 uM by scintillation counting. Particulars: tested as the 125I-labelled form. The gist of the method:
as §1

5-hydroxytryptamine receptor 2C (Homo sapiens), sequence (P28335 whole entry): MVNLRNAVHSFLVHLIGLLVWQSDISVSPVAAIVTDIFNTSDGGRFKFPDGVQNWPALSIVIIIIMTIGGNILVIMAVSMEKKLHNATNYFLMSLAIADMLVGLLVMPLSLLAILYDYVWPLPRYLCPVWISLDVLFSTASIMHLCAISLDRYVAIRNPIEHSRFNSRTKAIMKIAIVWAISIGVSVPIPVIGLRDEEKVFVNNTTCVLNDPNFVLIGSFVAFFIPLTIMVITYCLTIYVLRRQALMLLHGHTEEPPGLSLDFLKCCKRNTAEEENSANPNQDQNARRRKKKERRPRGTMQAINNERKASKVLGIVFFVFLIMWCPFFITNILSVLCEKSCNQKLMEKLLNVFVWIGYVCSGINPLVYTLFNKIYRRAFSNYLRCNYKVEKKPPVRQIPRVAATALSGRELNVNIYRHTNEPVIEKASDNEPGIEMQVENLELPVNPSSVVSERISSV
Translocator protein, sequence (P30536 whole entry): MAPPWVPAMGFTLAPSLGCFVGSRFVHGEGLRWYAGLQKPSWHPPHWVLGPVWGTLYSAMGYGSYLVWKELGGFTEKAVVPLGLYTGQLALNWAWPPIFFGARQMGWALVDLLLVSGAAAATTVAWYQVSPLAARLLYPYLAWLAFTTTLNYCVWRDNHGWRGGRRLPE
5-hydroxytryptamine receptor 5A (Homo sapiens), sequence (P47898 whole entry): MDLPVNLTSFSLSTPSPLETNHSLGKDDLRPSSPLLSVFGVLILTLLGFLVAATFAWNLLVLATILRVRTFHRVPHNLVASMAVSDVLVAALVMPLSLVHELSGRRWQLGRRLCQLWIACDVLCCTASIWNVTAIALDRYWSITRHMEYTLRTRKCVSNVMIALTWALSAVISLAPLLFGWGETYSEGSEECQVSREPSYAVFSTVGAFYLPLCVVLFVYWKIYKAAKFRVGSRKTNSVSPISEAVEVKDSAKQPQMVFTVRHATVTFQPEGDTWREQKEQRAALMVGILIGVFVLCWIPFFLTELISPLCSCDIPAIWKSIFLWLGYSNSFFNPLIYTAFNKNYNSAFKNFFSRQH
Alpha-1A adrenergic receptor (Homo sapiens), sequence (P35348 whole entry): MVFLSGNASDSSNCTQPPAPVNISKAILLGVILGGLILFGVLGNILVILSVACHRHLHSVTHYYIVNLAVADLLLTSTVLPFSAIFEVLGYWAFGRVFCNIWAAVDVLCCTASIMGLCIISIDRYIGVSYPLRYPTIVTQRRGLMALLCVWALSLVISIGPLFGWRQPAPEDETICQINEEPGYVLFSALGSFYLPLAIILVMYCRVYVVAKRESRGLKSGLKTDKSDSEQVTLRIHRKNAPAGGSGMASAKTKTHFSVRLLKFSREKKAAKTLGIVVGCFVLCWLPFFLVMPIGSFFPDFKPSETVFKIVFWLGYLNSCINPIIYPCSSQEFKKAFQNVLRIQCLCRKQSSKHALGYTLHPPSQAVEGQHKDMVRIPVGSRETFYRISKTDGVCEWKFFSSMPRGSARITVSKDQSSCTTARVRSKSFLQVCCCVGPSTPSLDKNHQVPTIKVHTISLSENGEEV
Muscarinic acetylcholine receptor M5 (Homo sapiens), sequence (P08912 whole entry): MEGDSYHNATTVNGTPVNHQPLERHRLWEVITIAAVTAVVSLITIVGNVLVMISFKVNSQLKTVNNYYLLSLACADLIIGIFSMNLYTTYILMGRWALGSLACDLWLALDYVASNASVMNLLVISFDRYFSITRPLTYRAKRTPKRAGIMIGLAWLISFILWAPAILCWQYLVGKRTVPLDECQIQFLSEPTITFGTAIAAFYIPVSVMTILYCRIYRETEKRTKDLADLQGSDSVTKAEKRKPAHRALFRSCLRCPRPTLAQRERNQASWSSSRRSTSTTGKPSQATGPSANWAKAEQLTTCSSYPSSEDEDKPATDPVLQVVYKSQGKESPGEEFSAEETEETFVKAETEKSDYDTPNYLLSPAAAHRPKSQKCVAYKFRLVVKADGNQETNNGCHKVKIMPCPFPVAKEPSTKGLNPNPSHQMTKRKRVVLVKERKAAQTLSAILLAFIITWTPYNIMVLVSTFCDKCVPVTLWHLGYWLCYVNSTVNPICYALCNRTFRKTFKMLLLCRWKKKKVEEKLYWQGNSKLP
5-hydroxytryptamine receptor 1A, sequence (P08908 whole entry): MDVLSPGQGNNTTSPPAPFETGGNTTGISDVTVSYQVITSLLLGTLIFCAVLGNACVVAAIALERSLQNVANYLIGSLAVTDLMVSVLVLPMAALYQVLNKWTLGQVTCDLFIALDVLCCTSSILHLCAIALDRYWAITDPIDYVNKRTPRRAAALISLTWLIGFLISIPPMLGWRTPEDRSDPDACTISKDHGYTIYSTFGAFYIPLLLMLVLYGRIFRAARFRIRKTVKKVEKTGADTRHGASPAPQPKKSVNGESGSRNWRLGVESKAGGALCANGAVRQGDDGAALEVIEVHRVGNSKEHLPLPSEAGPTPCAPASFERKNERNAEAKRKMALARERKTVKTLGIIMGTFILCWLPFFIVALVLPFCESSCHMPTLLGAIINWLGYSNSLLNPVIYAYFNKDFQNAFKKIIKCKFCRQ

Consider `COc1ccc(-c2c(C#N)c(C(=O)NN3CCCCC3)nn2-c2ccccc2[125I])cc1`, for which the Ki (usually the equilibrium dissociation constant of an inhibitor or competing ligand from its target) in [1] is over 10 µM; in test [2], 0.0034 µM; in test [3], 0.0935 µM; in test [4], 1.48 µM; in test [5] it was 1.5 µM; in [6], 3.17 µM. Moreover, the Ki in test [7] worked out at 0.548 µM.

For the molecule `COc1ccc(-c2c(C#N)c(C(=O)NN3CCCCC3)nn2-c2ccccc2I)cc1`, the inhibition in [8], in [9], in test [10], in test [11], in test [12] and in [13] was under 50% each time. In addition, the inhibition in [14], in test [15], in test [16], in test [17], in [18] and in test [19] was under 50% throughout. The inhibition in test [20], in test [21], in [22], in [23], in test [24] and in test [25] was under 50% each time. The inhibition in [26], in test [27], in test [28], in test [29], in test [30] and in test [31] was under 50% in each case. Moreover, the inhibition in [32], in test [33], in test [34], in test [35], in test [36] and in [37] was under 50% each time. Moreover, the inhibition in test [38], in test [39], in test [40], in [41], in [42] and in test [43] was under 50% each time. The inhibition in test [44], in test [45] and in test [46] was under 50% throughout.
